Published values from different studies.
Compare with care: the assays were run in different laboratories.
HRH1: Histamine H1 receptor (HRH1, Homo sapiens, UniProt P35367)
PKN1: Serine/threonine-protein kinase N1 (PKN1, Homo sapiens, UniProt Q16512)
MAOB: Amine oxidase [flavin-containing] B (MAOB, Homo sapiens, UniProt P27338)
CA9: Carbonic anhydrase 9 (CA9, Homo sapiens, UniProt Q16790)
PADI4: Protein-arginine deiminase type-4 (PADI4, Homo sapiens, UniProt Q9UM07)

CN1CCC(C2c3ccccc3CCc3ccccc32)CC1
kon (HRH1; binding): 717000 M⁻¹ s⁻¹

Cc1c(Cn2c(C)nc3c(C(=O)O)cc(N4CCOCC4)cc32)cccc1C(F)(F)F
activity vs control (PKN1; enzyme activity, inhibitor; 1 µM): 88%

O=C(Nc1cccc(Cl)c1)c1cc(Cl)ccc1O
inhibition (MAOB; enzyme activity, inhibitor; 1 µM, 20 min): 87%

CC#CC(=O)Nc1cc2c(Nc3ccc(F)c(Cl)c3)ncnc2cn1
activity vs control (PKN1; enzyme activity, inhibitor; 1 µM): 81%

N=C(N)NCCC[C@H](NC(=O)[C@H](CC(=O)O)NC(=O)[C@H](Cc1c[nH]c2ccccc12)NC(=O)[C@H](CCCNC(=N)N)NC(=O)[C@@H](N)Cc1ccccc1)C(=O)N[C@@H](Cc1ccccc1)C(=O)NCC(=O)O
Emax (Melanocortin receptor 5 (Mus musculus, UniProt P41149); cAMP, agonist; HEK293): 90%

CCOc1ccc(C(=O)Nc2ccc([N+](=O)[O-])cc2C(F)(F)F)cc1OCC
inhibition (MAOB; enzyme activity, inhibitor; 1 µM, 20 min): 62%

CC[C@@H](N)CNc1ccnc(-c2cc(-c3cnn(C)c3)ccc2O)n1.Cl.Cl
activity vs control (PKN1; enzyme activity, inhibitor; 1 µM): 56%

O=C(Nc1ccc([N+](=O)[O-])cc1Cl)c1ccc2c(c1)OCO2
inhibition (MAOB; enzyme activity, inhibitor; 1 µM, 20 min): 62%

CN1CCC(=C(c2ccccc2)c2ccccc2)CC1
koff (HRH1; binding): 0.00583 s⁻¹

O=C(Nc1ccc(N2C(=O)c3ccccc3C2=O)c(Cl)c1)c1ncccc1O
Emax (Metabotropic glutamate receptor 1 (GRM1, Homo sapiens, UniProt Q13255); calcium signal, positive allosteric modulator; T-REx-293): 106%

COc1ccc2nc3ccc(Cl)cc3c(SCCCN)c2c1.Cl.Cl
activity vs control (PKN1; enzyme activity, inhibitor; 1 µM): 84%

CCOC(=O)C1CSc2[nH]c(=O)sc2C1c1cn(-c2ccccc2)nc1-c1ccc(C)cc1 (stereo not drawn)
inhibition (CA9; enzyme activity, inhibitor; 1 µM): 61.4%

CNC(=O)c1cccc2cc(Oc3ccnc4cc(OCC5(N)CC5)c(OC)cc34)ccc12
activity vs control (PKN1; enzyme activity, inhibitor; 1 µM): 92%

COc1cc(NC(C)=O)c(Cl)cc1C(=O)Nc1nccs1
inhibition (Endothelin receptor type B (EDNRB, Homo sapiens, UniProt P24530); cell-free assay; 10 µM): -13.1%

CNC(=O)c1ccccc1Nc1nc(Nc2ccc3c(c2OC)CCC[C@H](N2CCN(CCO)CC2)C3)ncc1Cl
activity vs control (PKN1; enzyme activity, inhibitor; 1 µM): 80%

O=C(Nc1ccc([N+](=O)[O-])cc1)c1cc(Cl)ccc1O
inhibition (MAOB; enzyme activity, inhibitor; 1 µM, 20 min): 66%

N=C(CF)NCCC[C@H](NC(=O)c1ccccc1C(=O)O)c1nn[nH]n1
kinact/KI (PADI4; enzyme activity, inhibitor): 780 M⁻¹ s⁻¹

Cl.Cl.c1cc(-c2cnn3cc(-c4ccc(OCCN5CCCCC5)cc4)cnc23)ccn1
activity vs control (PKN1; enzyme activity, inhibitor; 1 µM): 32%

Cc1ccc(C(=O)Nc2ccc([N+](=O)[O-])cc2C(F)(F)F)cc1
inhibition (MAOB; enzyme activity, inhibitor; 1 µM, 20 min): 69%

O=C1NC(=S)C(=Cc2cn(-c3ccccc3)nc2-c2ccc(Br)cc2)S1
inhibition (CA9; enzyme activity, inhibitor; 0.1 µM): 33.5%

N#Cc1ccc(NC(=O)c2ccccc2O)cc1
inhibition (MAOB; enzyme activity, inhibitor; 1 µM, 20 min): 32%

N=C(CF)NCCC[C@H](NC(=O)c1ccc(-c2ccccc2)cc1)c1nn[nH]n1
kinact/KI (PADI4; enzyme activity, inhibitor): 3.5 M⁻¹ s⁻¹

Cc1ccc(-c2nn(-c3ccccc3)cc2C2c3sc(=O)[nH]c3SC3C(=O)N(c4ccccc4)C(=O)C32)cc1 (stereo not drawn)
inhibition (CA9; enzyme activity, inhibitor; 0.1 µM): 39%

Cc1cc([N+](=O)[O-])ccc1NC(=O)c1ccc2c(c1)OCO2
inhibition (MAOB; enzyme activity, inhibitor; 1 µM, 20 min): 24%
